The source of these data is ChEMBL document CHEMBL3576783, “Synthesis and evaluation of 1,2,4-triazolo[1,5-a]pyrimidines as antibacterial agents against Enterococcus faecium” (J Med Chem, 2015).

Converted amounts (≈) assume the structure as drawn. The source made the active and inactive calls. The calls are words filed in the database; no cut-off is given here. Some results are limits rather than exact numbers.

For one series, the system named is Klebsiella pneumoniae. Description: Antibacterial activity against Klebsiella pneumoniae ATCC 700603 assessed as bacterial growth inhibition after 16-20 hrs by broth microdilution method. The class given is functional, organism-based. The essentials:
(§1)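 CLSI broth microdilution in cation-adjusted Mueller Hinton II broth, run in triplicate. Cultures grown to OD600 about 0.60-0.80, diluted 100-fold, final inoculum 5×10^5 CFU/mL. Compounds diluted from 5 mg/mL DMSO stocks; final 2% (v/v) DMSO plus 0.25% (v/v) glacial acetic acid. Plates incubated at 35 °C for 16-20 h before reading the MIC.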

For a further series, the system named is Liver. Description: Half life in human liver S9 at 10 uM after 60 mins by UPLC analysis. In kind it is ADME, subcellular, Liver S9 fraction. Conditions: s9, 1 h. The method in brief:
(§2)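 Pooled human liver S9 (1 mg/mL) with 1 mM NADPH and 10 μM compound in sodium phosphate buffer (0.20 M phosphate, 0.15 M NaCl, pH 7.4), 37 °C for 60 min. Six time points quenched in acetonitrile with internal standard, analysed by UPLC-MRM. Half-life taken from first-order rate constant; CLint scaled with 45 mg protein/g liver and 20 g liver/kg. Run in duplicate.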

The test system of series [1] is Enterococcus faecium. The experiment in a line: Antibacterial activity against Enterococcus faecium C68 assessed as bacterial growth inhibition after 16-20 hrs by broth microdilution method. The class given is functional. The method in brief: (§3)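 CLSI broth microdilution in cation-adjusted Mueller Hinton II broth, triplicate. Cultures grown to OD600 about 0.60-0.80, diluted 100-fold; final inoculum 5×10^5 CFU/mL. Compounds from 5 mg/mL DMSO stock diluted in medium, final 2% (v/v) DMSO plus 0.25% (v/v) glacial acetic acid. Incubated 35 °C, 16-20 h, then MIC read.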

Series [2] can be described thus: Induction of hemolysis in RBC (unknown origin) at 64 ug/ml. Conditions: erythrocytes.
In series [3] the test system is Staphylococcus aureus. The experiment in a line: Antibacterial activity against Staphylococcus aureus ATCC 29213 assessed as bacterial growth inhibition after 16-20 hrs by broth microdilution method. In kind it is functional, organism-based. The essentials:
as §1

In the next series the test system is BL21-DE3. Description: Inhibition of Enterococcus faecium D63r PBP5fm expressed in Escherichia coli BL21 (DE3) cells up to 100 ug/ml after 10 to 20 mins by BIOCILLIN FL-based fluorescence assay. The essentials: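 Recombinant PBP5fm lacking the signal peptide, expressed in E. coli BL21(DE3) and purified by anion-exchange then chelating chromatography. Enzyme (40 μM) preincubated with inhibitor in 25 mM Hepes, 1 M NaCl, pH 7.0 at 37 °C for 20 min. BOCILLIN FL (30 μM) then added for a further 20 min. Bands resolved on 12% SDS-PAGE and fluorescence quantified against a no-inhibitor control.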

Series [4] deals with Staphylococcus aureus. The experiment in a line: Inhibition of Staphylococcus aureus PBP2a up to 100 ug/ml by BIOCILLIN FL based fluorescence analysis. The method in brief:
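Recombinant purified PBP2a (final 2 μM) preincubated with inhibitor in 25 mM Hepes, 1 M NaCl, pH 7.0, 37 °C, 10 min. BOCILLIN FL (final 20 μM) then added for 10 min at 37 °C. Samples boiled in SDS buffer and run on 12% SDS-PAGE. Fluorescent bands scanned and quantified against a no-inhibitor control.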

For series [5], the system named is Enterococcus faecium. The experiment in a line: Antibacterial activity against Enterococcus faecium C9 assessed as bacterial growth inhibition after 16-20 hrs by broth microdilution method. The class given is functional. The method in brief: as §3
For series [6], the system named is Enterococcus faecium. The experiment in a line: Antibacterial activity against vancomycin-susceptible Enterococcus faecium 119-39A assessed as bacterial growth inhibition after 16-20 hrs by broth microdilution method. In kind it is functional. The essentials:
as §3

Series [7] relates to Enterococcus faecium. The experiment in a line: Antibacterial activity against copper, erythromycin, teracycline-resistant and vancomycin and teicoplanin-sensitive Enterococcus faecium ATCC BAA2127 assessed as bacterial growth inhibition after 16-20 hrs by broth microdilution method. The class given is functional. The essentials: as §3
A further series concerns Enterobacter sp. Description: Antibacterial activity against Enterobacter sp. assessed as bacterial growth inhibition after 16-20 hrs by broth microdilution method. In kind it is functional, organism-based. The essentials: as §1
In series [8] the test system is Enterococcus faecium. The experiment in a line: microbe, parasite or virus in culture. Conditions: NCTC 7171.
Series [9] can be described thus: Apparent intrinsic clearance in human liver S9 at 10 uM after 60 mins by UPLC analysis. Conditions: read-out: CLH(app). In kind it is ADME, subcellular, Liver S9 fraction. The essentials:
as §2

The next series deals with Pseudomonas aeruginosa. The experiment in a line: Antibacterial activity against Pseudomonas aeruginosa ATCC 27853 assessed as bacterial growth inhibition after 16-20 hrs by broth microdilution method. In kind it is functional, organism-based. The method in brief: as §1
In the next series the test system is Plasma. Description: Plasma protein binding in human at 10 uM by rapid equilibrium dialysis method. The class given is ADME, cell-free. The essentials:
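Human plasma centrifuged to clear particulates, spiked with compound to final 10 μM in 0.1% DMSO. Dialysed against 0.1 M sodium phosphate buffer, pH 7.4, at 37 °C overnight with shaking in a rapid equilibrium dialysis device. Buffer and plasma sides extracted with acetonitrile containing internal standard and analysed by UPLC-MRM. Binding calculated as (Cp−Cf)/Cp×100.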

For series [10], the system named is Enterococcus faecium. Description: Antibacterial activity against Enterococcus faecium C38 assessed as bacterial growth inhibition after 16-20 hrs by broth microdilution method. In kind it is functional. The method in brief:
as §3

A further series concerns Acinetobacter baumannii. The experiment in a line: Antibacterial activity against Acinetobacter baumannii ATCC 17961 assessed as bacterial growth inhibition after 16-20 hrs by broth microdilution method. The class given is functional, organism-based. The method in brief:
as §1

Series [11] relates to Enterococcus faecium. Description: Inhibition of peptidoglycan synthesis in Enterococcus faecium NCTC 7171 assessed as decrease in D-[2,3-3H]-alanine incorporation at 8 ug/ml after 120 mins by liquid scintillation counting analysis. The class given is functional, organism-based. The method in brief:
(§4)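 E. faecium NCTC 7171 grown in brain-heart infusion at 37 °C to early-log phase. Tritiated precursor (1 uCi/mL) added and incubated 5 min; compound then added at 8 μg/mL with DMSO negative control, followed by 2 h growth. Samples taken every 20 min, precipitated in 20% ice-cold TCA, filtered, washed with TCA and ethanol, and scintillation-counted in duplicate. Value reported at 120 min.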

Series [12] concerns Enterococcus faecium. The experiment in a line: Antibacterial activity against vancomycin and teicoplanin-resistant Enterococcus faecium ATCC 700221 isolated from human faeces assessed as bacterial growth inhibition after 16-20 hrs by broth microdilution method. In kind it is functional. Conditions: ATCC 700221, Feces. The essentials: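 Broth microdilution in cation-adjusted Mueller Hinton II broth, run to CLSI method, triplicate. Cells grown to OD600 ~0.60-0.80, diluted 100-fold; final inoculum 5×10^5 CFU/mL. Compounds from 5 mg/mL DMSO stocks diluted in medium, final 2% (v/v) DMSO plus 0.25% (v/v) glacial acetic acid. Incubated 35 °C for 16-20 h, then MIC read.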

Series [13] has as its system Enterococcus faecium. The experiment in a line: Inhibition of translation in Enterococcus faecium NCTC 7171 assessed as decrease in L-[4,5-3H]-leucine incorporation into protein at 8 ug/ml after 120 mins by liquid scintillation counting analysis. In kind it is functional, organism-based. The method in brief:
as §4

Series [14] relates to Enterococcus faecium. The experiment in a line: Inhibition of transcription in Enterococcus faecium NCTC 7171 assessed as decrease in [5,6-3H]-uridine incorporation into RNA at 8 ug/ml after 120 mins by liquid scintillation counting analysis. The class given is functional, organism-based. The method in brief:
as §4

For series [15], the system named is Enterococcus faecium. Description: Inhibition of DNA replication in Enterococcus faecium NCTC 7171 assessed as decrease in [methyl-3H]-thymidine incorporation into DNA at 8 ug/ml after 120 mins by liquid scintillation counting analysis. In kind it is functional, organism-based. The essentials:
as §4

A further series deals with Escherichia coli. Description: Effect on beta-galactosidase reporter gene translation in Escherichia coli S30 extract by transcription/translation assay. The class given is functional.

Take `CC1=C(C(N)=O)C(c2ccc(C(C)C)cc2)n2nc(SCc3ccccc3)nc2N1` (stereo not drawn): the inhibition entry in the series on Klebsiella pneumoniae, in the series on Staphylococcus aureus [3], in the series on BL21-DE3, with Staphylococcus aureus [4], in the series on Enterobacter sp. and with Pseudomonas aeruginosa was “inactive” throughout. The inhibition entry with Acinetobacter baumannii is “inactive”. This compound gave a t1/2 with Liver of 56 min. Further, the MIC in the series with Enterococcus faecium [1] was determined as 16 µg/mL (≈ 38.1 µM); with Enterococcus faecium [5], 16 µg/mL (≈ 38.1 µM); in the series on Enterococcus faecium [6], 4 µg/mL (≈ 9.53 µM); in the series on Enterococcus faecium [7] it was 4 µg/mL (≈ 9.53 µM); against Enterococcus faecium [8], 8 µg/mL (≈ 19.1 µM); in the series on Enterococcus faecium [10] it was 16 µg/mL (≈ 38.1 µM). This compound also had an Activity in series [2] of 22%. The compound further registered an MBC in the series with Enterococcus faecium [8] of 32 µg/mL (≈ 76.3 µM). Further, the CLint scaled at 10 µM in series [9] was found to be 11.1 mL/min/kg. In the series on Plasma, this compound had a PPB of 98.7%.

On to `CC1=C(C(N)=O)C(c2ccc(N(C)C)cc2)n2nc(SCc3ccccc3)nc2N1` (stereo not drawn), for which, in the series with Enterococcus faecium [11], the inhibition result was “Active”. Further, the t1/2 in the series with Liver was above 60 min. The Activity in [2] amounted to 2%. The MIC in the series on Enterococcus faecium [6] worked out at 4 µg/mL (≈ 9.51 µM); in the series on Enterococcus faecium [7], 4 µg/mL (≈ 9.51 µM); in the series with Enterococcus faecium [12], 4 µg/mL (≈ 9.51 µM); in the series with Enterococcus faecium [8], 4 µg/mL (≈ 9.51 µM); in the series on Enterococcus faecium [10], 16 µg/mL (≈ 38 µM). Also, the inhibition result in the series on Enterococcus faecium [13], with Enterococcus faecium [14] and in the series on Enterococcus faecium [15] was “inactive” in each case. In the series on Enterococcus faecium [8], the MBC amounted to 32 µg/mL (≈ 76.1 µM). The CLint scaled at 10 µM in series [9] was below 10.4 mL/min/kg. The compound further yielded a PPB in the series with Plasma of 97.6%. For the same compound, the outcome with Escherichia coli was inactive.
